Measles CPE – compounds protecting cells from measles virus cytopathic effect, primary screen, measles RdRp inhibitor project, single point, MLSMR library, absorbance. Measles virus-infected cells, CPE protection. protection (pct of control), % at 4 µM. hit rate 1.5% among 140,000; in the data active = protection mostly above about 24%, no sharp cut-off; inactive = mostly below about 26%
sdo1 growth – growth rescue of sdo1-depleted yeast, primary screen, S. cerevisiae, bone marrow failure model. S. cerevisiae sdo1-depleted JHY4D growth rescue, OD600 30 h; active compounds read high; pdr5 snq2 efflux-pump mutant strain. z-score at 10 µM. hit rate 0.21% among 140,000;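 active = z-score above 3 at both the 24 hr and the 30 hr optical density reads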
sEH inh – soluble epoxide hydrolase inhibitors, primary screen, biochemical, human sEH; recombinant human sEH enzymatic activity assay; inhibition, % at 2 µM; hit rate 0.34% among 91,000; AID 707, 2007; in the data active = inhibition above about 80%
Target sequence (P34913 whole entry, looked up): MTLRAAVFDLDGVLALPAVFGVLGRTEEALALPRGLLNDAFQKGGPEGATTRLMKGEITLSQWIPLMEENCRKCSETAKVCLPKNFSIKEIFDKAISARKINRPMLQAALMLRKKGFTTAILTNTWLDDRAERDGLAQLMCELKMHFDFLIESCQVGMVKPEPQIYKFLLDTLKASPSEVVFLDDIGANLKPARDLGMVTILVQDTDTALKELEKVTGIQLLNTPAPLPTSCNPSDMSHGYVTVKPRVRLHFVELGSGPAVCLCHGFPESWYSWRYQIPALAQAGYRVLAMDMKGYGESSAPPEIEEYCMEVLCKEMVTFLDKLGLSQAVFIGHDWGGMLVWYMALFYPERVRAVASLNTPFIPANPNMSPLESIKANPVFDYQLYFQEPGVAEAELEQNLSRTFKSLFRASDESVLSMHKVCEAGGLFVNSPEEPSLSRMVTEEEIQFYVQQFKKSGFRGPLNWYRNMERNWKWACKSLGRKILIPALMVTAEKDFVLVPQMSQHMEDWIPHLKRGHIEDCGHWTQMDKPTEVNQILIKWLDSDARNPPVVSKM
Yeast life ext – compounds extending yeast replicative lifespan, primary screen, S. cerevisiae, OD615; hit rate 0.68% among 130,000; S. cerevisiae growth with nicotinamide; deaD strain in restrictive glucose medium; inhibition of the nicotinamide effect, % at 10 µM;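 active = inhibition above a set limit, placed 3 SD over the median of all compounds, cut at about 26% in these data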
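Assay system: DeaD-strain S. cerevisiae. Medium: CSMM-D glucose medium, restrictive. Reagent: nicotinamide, 1.5 mM, co-present with compound. Compound: 10 µM single point, 0.25% DMSO. Schedule: culture preincubation 4 h, compound exposure 48 h, both 30 °C. Detection: absorbance at 615 nm.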
BB579 growth dn – growth inhibitors of yeast BB579 in restrictive medium, primary screen, yeast lifespan-shortening project, S. cerevisiae; OD615, 48 h; inhibition, % at 10 µM; hit rate 0.51% among 140,000;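 active = inhibition above a set limit, 3 SD over the mean compound inhibition, cut at about 44% in these data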
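Assay system – yeast BB579 (DeaD) · Dosing – single compound dose of 10 µM, 0.25% DMSO final · Detection – OD615 turbidity measurement · Buffer or medium – CSMM-D restrictive synthetic medium containing dextrose (glucose) · Benchmarks – positive control amphotericin B 10 µg/mL · Incubation – 48 h exposure, 30 °C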
sEH act – soluble epoxide hydrolase activators, primary screen, biochemical, human sEH | Bifunctional epoxide hydrolase 2 (Homo sapiens), P34913 | purified human sEH enzymatic activity, activator screen | activation, % at 2 µM | hit rate 0.04% among 91,000 | AID 717, 2007; in the data active = activation above about 37%
Of the large screens only hits and unclear results are named; the others gave an inactive call. Only some compounds are listed: those with a hit (about 3% of all), similar ones and a draw of the others.

CC1(C)CC(=O)C(C(c2cccc([N+](=O)[O-])c2)C2C(=O)CC(C)(C)CC2=O)C(=O)C1	Yeast life ext 27 (no result: sEH inh, sEH act)
CC1(C(=O)NC2CCCCCCC2)CC1(Cl)Cl (stereo not drawn)	none
O=C(/C=C/c1ccc([N+](=O)[O-])cc1)Nc1cccnc1	none
Cc1ccc(Oc2nc(CN3CCOCC3)nc3sc4c(c23)CCC(C)C4)cc1C (stereo not drawn)	BB579 growth dn 81 (no result: sEH inh, sEH act)
c1ccc2c(c1)oc1c(N3CCOCC3)ncnc12	BB579 growth dn 56
Cc1ccc(S(=O)(=O)Nc2c3ccccc3nc(=O)n2-c2ccccc2)cc1	Measles CPE 35
CCCC1CCC(=C(C#N)C(N)=O)CC1 (stereo not drawn)	none (no result: sEH inh, sEH act)
CCOC(=O)c1c(C)[nH]c(C(=O)COC(=O)CNC(=O)c2ccc(Cl)cc2Cl)c1C	none (no result: sEH inh, sEH act)
Cc1ccoc1C(=O)NCCCNC(=O)c1occc1C	none
CCOc1cccc(OCCCCN2CCOCC2)c1	Measles CPE 80
O=C1c2cccc3c([N+](=O)[O-])ccc(c23)C(=O)N1c1ccccn1	none
CN(C)c1ccc(/C=C/c2cc[n+]([O-])cc2)cc1	none
CC(C)(C)NC(=O)NC(=O)COC(=O)COc1ccc2c(c1)CCC2	none (no result: sEH inh, sEH act)
CC[n+]1c(/C=C2\C=C(C)CC(C)(C)C2)sc2ccccc21	Yeast life ext 40
Cc1ccc(-c2cc(-c3ccccc3Cl)[nH]n2)c(O)c1	BB579 growth dn 92
CCN1CCN(c2ncnc3c2sc(=S)n3-c2ccccc2)CC1	BB579 growth dn 46 (no result: sEH inh, sEH act)
Cc1ccc(-c2csc(NC(=O)C3=NN(c4ccccc4)C(=O)CC3)n2)cc1	none (no result: sEH inh, sEH act)
O=C(OCC(=O)N1CCN(c2ccccc2)CC1)C1=COCCO1	none
O=C(CN1C(=O)NC2(CCCCC2)C1=O)NC1CCCc2ccccc21 (stereo not drawn)	none (no result: sEH inh, sEH act)
O=C(c1ccccc1)C1C(=O)c2ccccc2C1=O	Yeast life ext 27 (no result: sEH inh, sEH act)
Cc1ccccc1OCc1nc(-c2ccc(NC(=O)c3cccs3)cc2)no1	none (no result: sEH inh, sEH act)
Cc1ccc(N(CC(=O)NC2CCCC2)C(=O)c2c(C)noc2C)cc1C	none
N/C(Cc1ccc(Cl)cc1)=N\OC(=O)c1ccccc1	BB579 growth dn 96
CC1CCCC(=C\c2ccccc2)/C1=N/O (stereo not drawn)	none (no result: sEH inh, sEH act)
Cn1c(C(C#N)C(=O)c2ccco2)nc2ccccc21 (stereo not drawn)	BB579 growth dn 64 (no result: sEH inh, sEH act)
O=C(N/N=C/c1cc(Br)ccc1O)C(c1ccncc1)N1CCOCC1 (stereo not drawn)	Yeast life ext 35 (no result: sEH inh, sEH act)
S=C1NCCOCCOCCOCCOCCNC(=S)NCCOCCOCCOCCOCCN1	none (no result: Yeast life ext)
CC(=O)N1CCN(c2ccc(NC(=O)COc3ccc(Cl)cc3Cl)cc2)CC1	sEH inh 90
CCOC(=O)/C(=C/c1ccc(OC(=O)c2ccccc2)cc1)C(C)=O	Yeast life ext 33 (no result: sEH inh, sEH act)
CCOC(=O)c1[nH]c2cc3c(cc2c1NC(=O)CN1CCC2(CC1)OCCO2)OCO3	none
O=C(COc1ccc(Cl)cc1Cl)Nc1c(-c2cccs2)nc2ccccn12	none (no result: sEH inh, sEH act)
O=c1oc2ccccc2c(N2CCCC2)c1CN1CCCC1	BB579 growth dn 86
Cc1ccc(N(CCC(=O)Nc2nnc(C3CC3)s2)S(=O)(=O)c2ccccc2)cc1	none (no result: sEH inh, sEH act)
O=C1C(=C(O)c2ccccc2)C(=O)c2ccccc21	Yeast life ext 42 (no result: sEH inh, sEH act)
CCN(CC)S(=O)(=O)c1ccc(N(C)Cc2cccnc2)nc1	none
CC(C)(C)NS(=O)(=O)c1ccc(CCC(=O)NCc2cccnc2)cc1	none
COc1ccc2c(c1)-c1nc(/N=C/c3ccc(O)cc3)sc1CC2	none (no result: sEH inh, sEH act)
Clc1cccc(N/N=C/c2ccc(N3CCOCC3)s2)c1	none (no result: sEH inh, sEH act)
O=C(c1ccc(Cl)cc1)c1c[nH]c(C(=O)C(Cl)(Cl)Cl)c1	BB579 growth dn 84
O=C(/C=C/c1ccc(Cl)c([N+](=O)[O-])c1)Nc1cccnc1	Measles CPE 44
O=C(/C=C/c1ccccc1)C1C(=O)c2ccccc2C1=O	Yeast life ext 43 (no result: sEH inh, sEH act)
CC(=O)[C@H]1[C@H](c2cccc(Cl)c2)C(C#N)(C#N)[C@@H]2c3ccccc3C=CN21	Yeast life ext 45 (no result: sEH inh, sEH act)
Cn1c(C(C#N)C(=O)Cc2cccc3ccccc23)nc2ccccc21 (stereo not drawn)	none (no result: sEH inh, sEH act)
COc1ccc2c(c1)O[C@H](c1ccc3c(c1)OCO3)[C@@H](O)C2=O	Measles CPE 27 (no result: sEH inh, sEH act)
CC1=CC(=O)c2ccccc2C1=O	BB579 growth dn 68 (no result: sEH inh, sEH act)
Cn1c(=O)[nH]c(=O)c2c1nc(N1CCCCCC1)n2CCCSc1nnnn1-c1ccccc1	none (no result: sEH inh, sEH act)
N#Cc1ccccc1NC(=O)c1ccc2c(Cl)c3c(nc2c1)CCCC3	BB579 growth dn 45 (no result: sEH inh, sEH act)
O=C(OCC(=O)N1CCCc2ccccc21)c1cccnc1Cl	Measles CPE 39 (no result: sEH inh, sEH act)
O=C(NC(=S)Nc1nc2c(s1)CSc1ccccc1-2)c1ccccc1	Yeast life ext 66
COCCn1c(=S)[nH]c2ccc(N(C)C)cc2c1=O	none
O=C(COC(=O)CCCNC(=O)c1ccc(Cl)cc1)NCc1ccccc1Cl	none
Cc1cc(C(=O)COc2ncnc3sccc23)c(C)n1C	Yeast life ext 35
COC(=O)CSC(C(=O)Nc1ccc(C)c(C)c1)c1ccccc1 (stereo not drawn)	none
C[C@@H]1NC(=O)[C@H](CCCN=C(N)N)NC(=O)c2cc([N+](=O)[O-])cc(I)c2OCC[C@@H](C(=O)NC(CC(=O)O)C(N)=O)NC1=O (stereo partly drawn)	none (no result: sEH inh, sEH act)
O=C1c2ccccc2C(Nc2ccc3c(c2)OCCO3)N1c1ccccn1 (stereo not drawn)	Yeast life ext 36
CCCc1cc(C(=O)Cc2ccc(F)cc2)c(O)cc1O	BB579 growth dn 92
O=C(C1CCCN(S(=O)(=O)c2cccc3nonc23)C1)N1CCN(c2ccccc2)CC1 (stereo not drawn)	none
CC1CCCCN1S(=O)(=O)c1coc(C(N)=O)c1 (stereo not drawn)	BB579 growth dn 45
O=C(NCc1ccc2[nH]c3c(c2c1)CCCC3)c1ccc(S(=O)(=O)N2CCCC2)cc1	none (no result: sEH inh, sEH act)
Cc1ccccc1OCc1nc(-c2ccc(NC(=O)c3ccco3)cc2)no1	Measles CPE 71
CC[n+]1c(/C=C2\C=C(C)CC(C)C2)sc2ccccc21 (stereo not drawn)	Yeast life ext 27
COC(=O)c1sc(S(=O)(=O)Nc2ccc(C)cc2)c(C(=O)OC)c1C	Yeast life ext 38 (no result: sEH inh, sEH act)
O=C(OCC(=O)N1CCN(C(=O)c2ccco2)CC1)C1=COCCO1	Measles CPE 23 (no result: sEH inh, sEH act)
O=C(NC1CCCCCCC1)C1CCN(c2nc3ccccc3o2)CC1	sEH inh 93
CCCC(=Nc1ccccc1OC)C1=C(O)CC(c2ccccc2)CC1=O (stereo not drawn)	Yeast life ext 59 (no result: sEH inh, sEH act)
N#C/C(=C(/O)CN1CCN(c2ccccc2F)CC1)c1nc(-c2ccc(Cl)cc2)cs1	none

Source: PubChem
